From ChEMBL document CHEMBL3272346, “Vinyl ethers of choline and congeners” (1976) come the findings set out here.

Assay [1] relates to Canis familiaris. Put plainly: Decrease in blood pressure in dog at 1 to 4 ug/kg relative to acetylcholine.
The species named for assay [2] is Cavia porcellus. The experiment in a line: Agonist activity at muscarinic acetylcholine receptor in guinea pig ileum assessed as muscle contraction at 2.5 to 10 ng/ml relative to acetylcholine.
Assay [3] is filed under the species Cavia porcellus. Put plainly: […] at muscarinic acetylcholine receptor in guinea pig ileum assessed as muscle contraction in presence of 0.2 mg/l atropine sulfate. The class given is tissue-based. In a few lines: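 Contractions of a guinea pig ileum segment (animals 300-600 g, tissue taken just before the ileocecal valve) were evoked by added drug. Atropine sulfate was present at 0.2 mg/l to test antagonism of the responses.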

For assay [4], the system named is Canis familiaris. Put plainly: Increase in blood pressure in atropine sulfate-pretreated anesthetized dog at 2 mg/kg. It counts as functional, organism-based. Set-up: dose 2 mg/kg. Conditions: Canis lupus familiaris.
The test system of assay [5] is Canis familiaris. The experiment in a line: Increase in blood pressure in hexamethonium bromide-pretreated anesthetized dog at 0.3 to 0.6 mg/kg. To be noted: Canis lupus familiaris. It counts as functional, organism-based. In a few lines: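 In atropine sulfate-pretreated (0.5 mg/kg) anesthetized dogs, compounds were given intravenously at 0.3 and 0.6 mg/kg. Femoral arterial pressor responses were measured after pretreatment with hexamethonium bromide, 10 mg/kg, given intravenously.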

For assay [6], the system named is Canis familiaris. The experiment in a line: Increase in blood pressure in atropine sulfate-pretreated anesthetized dog at 0.3 to 0.6 mg/kg relative to acetylcholine. It counts as functional, Canis lupus familiaris. To be noted: dose mg/kg 0.3-0.6. The method in brief:
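Dogs were pretreated with atropine sulfate (0.5 mg/kg) and given compounds or acetylcholine at 0.3 and 0.6 mg/kg, rapidly into the right femoral vein in randomized order. Pressor responses were recorded from the left femoral artery by transducer. Relative potencies with 95% confidence intervals were calculated by Finney's method on molar cation amounts.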

Assay [7] deals with Canis familiaris. The experiment in a line: Increase in blood pressure in dog at 0.2 mg/kg. It counts as functional, organism-based. Also noted: dose 0.2 mg/kg. To be noted: Canis lupus familiaris. In a few lines:
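Dogs anesthetized with barbital sodium (250 mg/kg) and pretreated with atropine sulfate (0.5 mg/kg). Agents given rapidly into the right femoral vein in randomized order. Left femoral arterial pressure recorded by transducer. Pressor responses were also tested after intravenous hexamethonium bromide pretreatment (10 mg/kg). Potency is relative to acetylcholine, computed on molar cation amounts by Finney's method with 95% confidence intervals.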

The structures appear in SMILES notation. Activity calls are given as the source filed them. The rule behind the calls is not given here.

`CCOC(C)C[N+](C)(C)C.[I-]` (racemic): the “fold change (FC)” value is 0.64 in assay [1] and 0.03 in assay [2]. For the same compound, the outcome in assay [3] and in assay [4] was inactive.

Consider `CCOCC[N+](C)(C)C.[I-]`, for which the “fold change (FC)” value in assay [1] was found to be 1.03; in assay [2], 0.15; in assay [6] it was 0.9. Besides, the result in assay [5] and in assay [3] was inactive.

On to `C=COCC[N+](C)(C)C.[I-]`, for which the “fold change (FC)” value in assay [1] was 1.13; in assay [2], 0.09; in assay [6], 1.93. Moreover, the outcome in assay [5] and in assay [3] was inactive.

For `C=COC(C)C[N+](C)(C)C.[I-]` (racemic), the figures for the “fold change (FC)” value in assay [1] and in assay [2] were 0.74 and 0.02, respectively. Further, the outcome in assay [3] and in assay [4] was inactive.

With `C=COCC(C)[N+](C)(C)C.[I-]` (racemic), the figures for the “fold change (FC)” value in assay [1], in assay [2] and in assay [6] were 0.06, 0.001 and 3.74, respectively. Also, the outcome in assay [5] and in assay [3] was inactive.

For the compound `CN1C2CCC1CC(OC(=O)C(CO)c1ccccc1)C2` (centres undefined), in assay [7], the result was Active.

For `CCOCC(C)[N+](C)(C)C.[I-]` (racemic), the “fold change (FC)” value in assay [1] was 0.08; in assay [2] it was 0.003; in assay [6], 1.13. Besides, the result in assay [5] and in assay [3] was inactive.
